Source: ChEMBL document CHEMBL1649514, “AmpDI is involved in expression of the chromosomal L1 and L2 beta-lactamases of Stenotrophomonas maltophilia” (2009)
In brackets after ≈: the same amount, converted by molar mass.

Legend:
Assay type in all cases: functional
[1] = tested on: Stenotrophomonas maltophilia; test: Antimicrobial activity against Stenotrophomonas maltophilia KJ by twofold serial agar dilution method
Procedure, shortened: (§1)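 MICs by standard twofold serial agar dilution following CLSI guidelines, done in triplicate. Strains were wild-type clinical isolate KJ, which produces L1 and L2 β-lactamases, and its isogenic ampDI, ampDII and ampDI/ampDII deletion mutants. For cefepime, imipenem and meropenem, MICs were instead read from Etest strips per the manufacturer's instructions.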

[2] = tested on: Stenotrophomonas maltophilia; test: Antimicrobial activity against ampD1-, ampD2-deficient Stenotrophomonas maltophilia KJ by twofold serial agar dilution method; procedure, shortened: as §1
[3] = tested on: Stenotrophomonas maltophilia; test: Antimicrobial activity against ampD2-deficient Stenotrophomonas maltophilia KJ by twofold serial agar dilution method; procedure, shortened: as §1
[4] = tested on: Stenotrophomonas maltophilia; test: Antimicrobial activity against ampD1-deficient Stenotrophomonas maltophilia KJ by twofold serial agar dilution method; procedure, shortened: as §1

SMILES | MIC [1] [µg/mL] | MIC [2] [µg/mL] | MIC [3] [µg/mL] | MIC [4] [µg/mL]
C[C@@H](O)[C@H]1C(=O)N2C(C(=O)O)=C(S[C@@H]3CN[C@H](C(=O)N(C)C)C3)[C@H](C)[C@H]12 [MEROPENEM] | > 32 | > 32 | > 32 | > 32
C[C@H]1[C@H](NC(=O)/C(=N\OC(C)(C)C(=O)O)c2csc(N)n2)C(=O)N1S(=O)(=O)O [AZTREONAM] | > 2050 | > 2050 | > 2050 | > 2050
CO[C@@]1(NC(=O)Cc2cccs2)C(=O)N2C(C(=O)O)=C(COC(N)=O)CS[C@@H]21 [CEFOXITIN] | 1020 (≈ 2400 µM) | 1020 (≈ 2400 µM) | 1020 (≈ 2400 µM) | 1020 (≈ 2400 µM)
CO/N=C(\C(=O)N[C@@H]1C(=O)N2C(C(=O)O)=C(COC(N)=O)CS[C@H]12)c1ccco1 [CEFUROXIME] | 2050 (≈ 4830 µM) | 2050 (≈ 4830 µM) | 2050 (≈ 4830 µM) | 2050 (≈ 4830 µM)
CO/N=C(\C(=O)N[C@@H]1C(=O)N2C(C(=O)O)=C(CSc3nc(=O)c(O)nn3C)CS[C@H]12)c1csc(N)n1 [CEFTRIAXONE] | 256 (≈ 462 µM) | 256 (≈ 462 µM) | 256 (≈ 462 µM) | 256 (≈ 462 µM)
CO/N=C(\C(=O)N[C@@H]1C(=O)N2C(C(=O)[O-])=C(C[N+]3(C)CCCC3)CS[C@H]12)c1csc(N)n1 [CEFEPIME] | 64 (≈ 133 µM) | 96 (≈ 200 µM) | 64 (≈ 133 µM) | 96 (≈ 200 µM)
C[C@@H](O)[C@H]1C(=O)N2C(C(=O)O)=C(SCCNC=N)C[C@H]12 [IMIPENEM ANHYDROUS] | > 32 | > 32 | > 32 | > 32
CC1(C)S[C@@H]2[C@H](NC(=O)C(C(=O)O)c3ccccc3)C(=O)N2[C@H]1C(=O)O (stereo partly specified) [CARBENICILLIN] | 1020 (≈ 2710 µM) | 1020 (≈ 2710 µM) | 1020 (≈ 2710 µM) | 1020 (≈ 2710 µM)
CCN1CCN(C(=O)N[C@@H](C(=O)N[C@@H]2C(=O)N3[C@@H]2SC(C)(C)[C@@H]3C(=O)O)c2ccccc2)C(=O)C1=O [PIPERACILLIN] | 1020 (≈ 1980 µM) | 1020 (≈ 1980 µM) | 1020 (≈ 1980 µM) | 1020 (≈ 1980 µM)
